In data set [1] the target is T1, P2X purinoceptor 7 (Homo sapiens) (UniProt Q99572).
T1 sequence (whole entry): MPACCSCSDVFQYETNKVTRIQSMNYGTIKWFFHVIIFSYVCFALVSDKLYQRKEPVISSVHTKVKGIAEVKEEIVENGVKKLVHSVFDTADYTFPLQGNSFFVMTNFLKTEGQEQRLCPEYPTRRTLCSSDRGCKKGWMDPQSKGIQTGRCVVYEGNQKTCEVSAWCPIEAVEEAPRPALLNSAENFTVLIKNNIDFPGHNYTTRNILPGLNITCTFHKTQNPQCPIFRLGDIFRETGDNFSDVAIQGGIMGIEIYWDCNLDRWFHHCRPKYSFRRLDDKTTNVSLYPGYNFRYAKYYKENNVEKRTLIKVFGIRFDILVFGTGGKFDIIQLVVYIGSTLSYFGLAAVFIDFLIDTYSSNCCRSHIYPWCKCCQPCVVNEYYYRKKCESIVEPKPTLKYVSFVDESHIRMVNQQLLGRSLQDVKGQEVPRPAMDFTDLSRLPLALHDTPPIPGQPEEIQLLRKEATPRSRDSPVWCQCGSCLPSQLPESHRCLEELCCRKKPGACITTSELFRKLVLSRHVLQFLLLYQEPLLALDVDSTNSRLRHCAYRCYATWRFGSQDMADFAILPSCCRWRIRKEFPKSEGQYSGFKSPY
As to the kind of experiment: Antagonist activity at P2X7R in human THP1 cells assessed as inhibition of LPS and BzATP-induced ROS production at 10^-6mol/L pretreated with compound followed by LPS/BzATP addition and measured after 5 hrs by kinetic chemiluminescence based fluorometric analysis. The format is cell-based. To be noted: THP-1. An outline of the steps: (§1)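 Differentiated THP-1 macrophages (10^5 cells, RPMI 1640 + 10% FBS) pretreated with antagonist at 10^-6 mol/L before LPS (10 μmol/L) and BzATP (70 μmol/L), 37 °C, 5% CO2; ROS detected as luminol (50 μM)/horseradish peroxidase (50 μg/mL) chemiluminescence on a fluorometer; H2O2 without cells as positive control.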

Data set [2] concerns the target T1, P2X purinoceptor 7 (Homo sapiens). As to the kind of experiment: Antagonist activity at P2X7R in human THP1 cells assessed as inhibition of LPS and BzATP-induced ROS production at 10^-6mol/L pretreated with compound followed by LPS/BzATP addition and measured after 6 hrs by kinetic chemiluminescence based fluorometric analysis. The format is cell-based. To be noted: THP-1. An outline of the steps: as §1

Data set [3] shares this target. As to the kind of experiment: Antagonist activity at P2X7R in human THP1 cells assessed as inhibition of LPS and BzATP-induced cell death at 10^-6 mol/L pretreated with compound followed by LPS/BzATP addition and measured after 4 hrs by sytox green dye based flow cytometry. Conditions: THP-1.
For data set [4] the target is unchanged. As to the kind of experiment: Antagonist activity at P2X7R in human THP1 cells assessed as inhibition of LPS and BzATP-induced mature form of IL-1beta expression in whole cell extract at 10^-6 mol/L pretreated with compound followed by LPS/BzATP addition and measured after 2 to 6 hrs by Western blot analysis. The format is cell-based. To be noted: THP-1.

For data set [5] the target is unchanged. As to the kind of experiment: Antagonist activity at P2X7R in human THP1 cells assessed as inhibition of LPS and BzATP-induced IL-1beta expression by measuring increase in proIL-1beta expression in cell supernatant extract at 10^-6 mol/L pretreated with compound followed by LPS/BzATP addition and measured after 6 hrs by Western blot analysis. The data set is classed as cell-based. Conditions: THP-1. Background: In western blotting, separated proteins are transferred to a membrane and probed.

Data set [6] has the same target. Kind of data set: Antagonist activity at P2X7R in human THP1 cells assessed as inhibition of LPS and BzATP-induced ROS production at 10^-6mol/L pretreated with compound followed by LPS/BzATP addition and measured after 4 hrs by kinetic chemiluminescence based fluorometric analysis. To be noted: THP-1. The format is cell-based. An outline of the steps:
as §1

Data set [7] relates to Mus musculus. Kind of data set: Antiinflammatory activity against DSS-induced colitis C57BL/6J mouse model assessed as reduction in DAI score at 2.5 mg/kg, ip administered daily and measured for 15 days. The data set is classed as functional. Conditions: 360 h. An outline of the steps: (§2)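 DSS colitis in WT mice: 3.8% DSS in drinking water days 1–5, then tap water for 10 days; compound 2.5 mg/kg given i.p. daily in 10% DMSO/PBS; cohorts of 10 mice per group, placebo as comparator; weight loss and clinical disease score tracked; colon sections at day 14 stained with H&E and histologically scored; data as mean ± SEM.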

The test system of data set [8] is Mus musculus. As to the kind of experiment: Antiinflammatory activity against DSS-induced colitis C57BL/6J mouse model assessed as reduction in diarrhea at 2.5 mg/kg, ip administered daily and measured for 15 days. The data set is classed as functional, organism-based. Put shortly:
as §2

The nature of data set [9]: Drug metabolism in human liver microsomes assessed as metabolite N-[(2,4-dichlorophenyl)methyl]-5-oxo-pyrrolidine-2-carboxamide formation at 0.2 mg/ml incubated for 60 mins by UPLC-MS/MS analysis. The format is ADME, Microsome. To be noted: 1 h. An outline of the steps:
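Human liver microsomes (2 mg protein/mL) pre-activated with alamethicin in 0.1 M Tris-HCl/10 mM MgCl₂ pH 7.4, added to dried residue of 0.2 mg/mL compound solution; cofactors UDPGA 5 mM, NADPH 1.3 mM, G6P 3.3 mM, G6PD 0.5 U/mL. 37 °C, 60 min; stopped with methanol plus internal standards. Supernatant analysed by online-extraction UPLC on C18 with Q-TOF MS, ESI+.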

In data set [10] the test system is Mus musculus. As to the kind of experiment: Antiinflammatory activity against DSS-induced colitis C57BL/6J mouse model assessed as decrease in inflammation level in colon at 2.5 mg/kg, ip administered daily and measured after day 14 by hematoxylin and eosin staining based microscopic analysis. The format is functional. To be noted: 336 h. An outline of the steps:
as §2

For data set [11], the system named is Mus musculus. As to the kind of experiment: Antiinflammatory activity against DSS-induced colitis C57BL/6J mouse model assessed as reduction in rectal bleeding at 2.5 mg/kg, ip administered daily and measured for 15 days. The format is functional, organism-based. An outline of the steps: as §2
The subject of data set [12] is Mus musculus. As to the kind of experiment: Antiinflammatory activity against DSS-induced colitis C57BL/6J mouse model assessed as areas of normal colonic mucosa with straight and larger crypts on muscularis mucosa at 2.5 mg/kg, ip administered daily and measured after day 14 by hematoxylin and eosin staining based microscopic analysis. The data set is classed as functional, organism-based. An outline of the steps:
as §2

Data set [13] has as its system Mus musculus. As to the kind of experiment: Antiinflammatory activity against DSS-induced colitis C57BL/6J mouse model assessed as body weight loss at 2.5 mg/kg, ip administered daily and measured for 15 days relative to placebo-treated control. The data set is classed as functional. Put shortly:
as §2

Each structure is given as a SMILES string. The source made the active and inactive calls. The calls are words filed in the database; no cut-off is given here.

Broadly, the inhibition in vivo is the share of the control response that was lost under treatment.

With `O=C(NCc1ccc(Cl)cc1Cl)[C@@H]1CCC(=O)N1c1ccsc1`, the inhibition result in data set [1], in data set [3], in data set [4], in data set [5] and in data set [6] was “Active” throughout. Also, the inhibition result in [2] is “inactive”.

For `O=C(NCc1ccc(Cl)cc1Cl)[C@@H]1CCC(=O)N1c1cccs1`, the inhibition in vivo at 2.5 mg/kg with Mus musculus [7] is 31%; with Mus musculus [10], 42 to 50%. In addition, the inhibition entry in data set [1], in data set [3], in data set [4], in data set [5] and in [6] was “Active” each time. Also, the outcome in the data set with Mus musculus [8], in the data set with Mus musculus [11] and in the data set on Mus musculus [12] was Active. In addition, the inhibition result in [2] is “inactive”. Also, the Drug metabolism entry in data set [9] is on record as “Metabolite_Detected”. Also, the Activity in the data set with Mus musculus [13] turned out to be 50%.

The record behind these values is ChEMBL document CHEMBL4627246, “Pyroglutamide-Based P2X7 Receptor Antagonists Targeting Inflammatory Bowel Disease” (J Med Chem, 2020).
